Data as given in ChEMBL document CHEMBL3751740, “New MKLP-2 inhibitors in the paprotrain series: Design, synthesis and biological evaluations” (Bioorg Med Chem, 2016).
Activity calls are given as the source filed them. The calls are words filed in the database; no cut-off is given here.

Columns and labels:
Ovis aries [1] = species: Ovis aries; assay: Induction of sheep brain microtubule disassembly by UV spectrophotometric analysis
Procedure, shortened: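 Sheep brain tubulin, purified by two assembly/disassembly cycles and held in MES buffer with GTP at pH 6.6, was polymerized at 37 °C for 10 min. Compound was then added to the MTs at 0 °C and depolymerization was followed over the next few minutes by turbidity at 350 nm.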

[2] = molecular target: T1, Kinesin-like protein KIF20A (Homo sapiens, UniProt O95235); assay: Inhibition of microtubule-stimulated N-terminal MKLP-2 (56 to 505 residues) ATPase activity isolated from human hepatocellular carcinoma cells by pyruvate kinase/lactate dehydrogenase enzyme linked assay
T1 sequence (O95235 whole entry): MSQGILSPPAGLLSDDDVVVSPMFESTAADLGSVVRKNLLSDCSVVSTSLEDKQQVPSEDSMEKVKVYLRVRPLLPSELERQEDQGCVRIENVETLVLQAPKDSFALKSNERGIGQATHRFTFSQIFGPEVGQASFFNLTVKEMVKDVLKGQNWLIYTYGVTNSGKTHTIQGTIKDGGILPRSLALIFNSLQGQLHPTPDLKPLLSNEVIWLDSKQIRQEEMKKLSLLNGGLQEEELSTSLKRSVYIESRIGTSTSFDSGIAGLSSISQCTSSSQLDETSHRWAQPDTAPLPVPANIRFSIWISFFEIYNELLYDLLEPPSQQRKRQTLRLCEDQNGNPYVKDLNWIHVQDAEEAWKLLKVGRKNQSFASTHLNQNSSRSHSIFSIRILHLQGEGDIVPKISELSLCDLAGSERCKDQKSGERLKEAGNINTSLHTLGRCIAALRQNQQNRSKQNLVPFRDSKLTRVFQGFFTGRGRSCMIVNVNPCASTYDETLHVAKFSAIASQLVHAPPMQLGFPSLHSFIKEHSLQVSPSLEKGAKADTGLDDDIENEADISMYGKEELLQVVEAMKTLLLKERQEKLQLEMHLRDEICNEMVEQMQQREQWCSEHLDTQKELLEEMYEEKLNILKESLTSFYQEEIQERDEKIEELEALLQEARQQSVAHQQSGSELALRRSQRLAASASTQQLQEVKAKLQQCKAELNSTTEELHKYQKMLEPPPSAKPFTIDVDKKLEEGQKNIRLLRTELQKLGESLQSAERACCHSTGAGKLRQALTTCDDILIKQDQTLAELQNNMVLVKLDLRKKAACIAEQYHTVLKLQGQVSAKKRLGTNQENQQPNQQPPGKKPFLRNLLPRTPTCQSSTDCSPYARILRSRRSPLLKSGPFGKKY

Ovis aries [3] = species: Ovis aries; assay: (§1) Inhibition of sheep brain tubulin polymerization by UV spectrophotometric analysis; design: concentration or dose not given beside the values
Procedure, shortened: (§2)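 Tubulin purified from sheep brain by two assembly/disassembly cycles, about 2–3 mg/mL in 0.1 M MES, 0.5 mM MgCl2, 1 mM EGTA, 1 mM GTP, pH 6.6. Compound in DMSO added at 0 °C, then moved to a 37 °C thermostated cell. Assembly followed by turbidity at 350 nm for a few min.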

[4] = molecular target: T1, Kinesin-like protein KIF20A; assay: Inhibition of N-terminal MKLP2 (56 to 505 residues) ATPase basal activity isolated from human hepatocellular carcinoma cells by pyruvate kinase/lactate dehydrogenase enzyme linked assay
KB [5] = assay: Growth inhibition of human KB cells at 10 uM after 72 hrs by MTS assay; type: functional; settings: for inhibition of growth at 10 µM: read-out: GI
Procedure, shortened: (§3)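 KB cells were grown in DMEM with 25 mM glucose and 10% FCS at 37 °C, 5% CO2, and seeded at 500 cells/well. 24 h later, compound in DMSO (1% final) was added at 10 µM or 1 µM for 72 h; controls received DMSO alone. Runs were in duplicate. Viable cells were read with MTS at 490 nm.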

KB [6] = assay: Growth inhibition of human KB cells at 1 uM after 72 hrs by MTS assay; type: functional; settings: for inhibition of growth at 1 µM: read-out: GI; procedure, shortened: as §3
KB [7] = assay: Growth inhibition of human KB cells after 72 hrs by MTS assay; type: functional
[8] = as §1; design: species or system Ovis aries; procedure, shortened: as §2
Ovis aries [9] = species: Ovis aries; assay: Inhibition of sheep brain microtubule disassembly by UV spectrophotometric analysis; design: concentration or dose not given beside the values

SMILES	Activity (Ovis aries [1])	IC50 [2]	inhibition (Ovis aries [3])	IC50 [4]	GI50 (KB [7]) [µM]	inhibition (Ovis aries [3]; concentration not given here) [%]	IC50 [8] [µM]	Activity (Ovis aries [9]) [%]	inhibition of growth at 10 µM (KB [5]) [%]	growth inhibition (GI) (KB [6])	inhibition of growth at 1 µM (KB [6]) [%]	growth inhibition (GI) (KB [5])
CC(=O)O[C@@]12CO[C@@H]1C[C@H](O)[C@@]1(C)C(=O)[C@H](O)C3=C(C)[C@@H](OC(=O)[C@H](O)[C@@H](NC(=O)OC(C)(C)C)c4ccccc4)C[C@@](O)([C@@H](OC(=O)c4ccccc4)[C@H]21)C3(C)C [DOCETAXEL ANHYDROUS]		Not Active		Not Active	0.00013							
COc1cc(/C=C(\C#N)c2c[nH]c3ccccc23)cc(OC)c1OC	inactive	Not Active	inactive	Not Active					81		6	
N#C/C(=C\c1ccc(C(F)(F)F)cc1)c1c[nH]c2ccccc12	inactive	Not Active		Not Active		57			87	inactive		
COc1cc2c(c(OC)c1OC)-c1ccc(OC)c(=O)cc1[C@@H](NC(C)=O)CC2 [COLCHICINE]		Not Active		Not Active	0.0042							
COc1cc(OC)c(/C=C(\C#N)c2c[nH]c3ccccc23)c(OC)c1		Not Active	inactive	Not Active				13	83	inactive		
N#CC(Cc1cccnc1)c1c[nH]c2ccccc12 (stereo not given)						16		21	5			
COc1ccc2[nH]cc(C(C#N)c3cccnc3)c2c1 (stereo not given)	inactive	Not Active	inactive	Not Active					45			
N#C/C(=C\c1cccnc1)c1c(-c2ccsc2)[nH]c2ccccc12	inactive	Not Active		Not Active		70	9.2		99		12	
COc1ccc2[nH]cc(/C(=C/C#N)Cc3cccnc3)c2c1	inactive	Not Active		Not Active		33						inactive
N#C/C(=C\c1cccnc1)c1c(-c2ccccc2)[nH]c2ccccc12		Not Active		Not Active		33		13	93	inactive		
COc1cc(OC)c(OC)cc1/C=C(\C#N)c1c[nH]c2ccccc12	inactive	Not Active		Not Active		32			100		40	
CC(=O)O[C@H]1C(=O)[C@@]2(C)[C@H]([C@H](OC(=O)c3ccccc3)[C@]3(O)C[C@H](OC(=O)[C@H](O)[C@@H](NC(=O)c4ccccc4)c4ccccc4)C(C)=C1C3(C)C)[C@]1(OC(C)=O)CO[C@@H]1C[C@@H]2O [PACLITAXEL]		Not Active		Not Active	0.001		1					

Now from value to molecule, other results behind:

Activity (Ovis aries [1])	IC50 [2]	inhibition (Ovis aries [3])	IC50 [4]	GI50 (KB [7]) [µM]	inhibition (Ovis aries [3]; concentration not given here) [%]	IC50 [8] [µM]	Activity (Ovis aries [9]) [%]	SMILES	inhibition of growth at 10 µM (KB [5]) [%]	growth inhibition (GI) (KB [6])	inhibition of growth at 1 µM (KB [6]) [%]	growth inhibition (GI) (KB [5])
inactive	Not Active	inactive	Not Active					COc1cccc2c(/C(C#N)=C/c3cccnc3)c[nH]c12	85	inactive		
inactive		inactive						N#C/C(=C\c1cccc(Cl)c1)c1c[nH]c2ccccc12	94		19	
inactive	Not Active		Not Active		62	20		COc1ccc(/C=C(\C#N)c2c[nH]c3ccccc23)cc1OC	99		25	
inactive	Not Active	inactive	Not Active					COc1cccc(/C=C(\C#N)c2c[nH]c3ccccc23)c1OC	100		2	
inactive					13			N#C/C(=C\c1ccc(Cl)cc1)c1c[nH]c2ccccc12	78			
	Not Active	inactive	Not Active				14	COc1ccc2[nH]cc(C(=O)/C(C#N)=C/c3cccnc3)c2c1	27			
inactive	Not Active	inactive	Not Active					CSc1ccc(/C=C(\C#N)c2c[nH]c3ccccc23)cc1	98	inactive		
inactive					19			N#C/C(=C\c1cccnc1)c1c[nH]c2ncccc12	100		29	
inactive					22			N#C/C(=C\c1ccc(F)cc1)c1c[nH]c2ccccc12	84	inactive		
inactive					45			N#C/C(=C\c1c[nH]c2ccccc12)c1cccnc1	23			
	Not Active		Not Active		22		47	COc1cc(/C=C(\C#N)c2c[nH]c3ccccc23)cc(OC)c1O	95		59	
	Not Active		Not Active		37		38	COc1cccc(/C=C(\C#N)c2c[nH]c3ccccc23)c1	89	inactive		
inactive		inactive						COc1ccc2[nH]c(C)c(/C(C#N)=C/c3cccnc3)c2c1	69			
inactive	Not Active	inactive	Not Active					COc1ccc2c(c1)c(/C(C#N)=C/c1cccnc1)cn2C(C)=O	74			
	Not Active		Not Active		53	115	15	COc1ccc2c(c1)c(/C(C#N)=C/c1cccnc1)cn2C	33			
inactive	Not Active		Not Active		76	12		COc1ccc(/C=C(\C#N)c2c[nH]c3ccccc23)c(OC)c1	99		35	
					31		11	COc1cc(/C=C(\C#N)c2c[nH]c3ccccc23)cc(OC)c1	96		31	
inactive	Not Active		Not Active		11			COc1ccc2[nH]cc(/C(C#N)=C/C=C/c3cccnc3)c2c1	10			
